Several values for one entry are separate records, joined by “and”; a condition that tells them apart may be missing. Equal entries are not always repeated. Where two headings read alike, the source gives them in different places. Each block holds one compound with its values, some of them ahead of it.
Legend:
healthy elderly subjects [1] = assay: Mismatch negativity auditory event-related potential; type: in vivo, human; conditions: vs placebo
Outline: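 Passive auditory oddball while subjects watched a silent movie. 750 tones were given (600 frequent, 150 deviant), each 150 ms at 75 dB, at a fixed 2 Hz rate. Event-related potential recorded by EEG. Healthy elderly subjects received oral 2 or 4 mg or placebo in a crossover design with repeated postdose sessions. Compared with placebo by mixed-model analysis.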

Population PK model = type: in vivo, human; conditions: oral
Outline: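 Nonlinear mixed-effects modelling of plasma concentrations after oral 2 and 4 mg in healthy elderly subjects. 1-, 2- and 3-compartment models were explored, with or without absorption lag time and transit compartments. Between-subject and between-occasion variability were added bottom-up (P < .01). Age, sex, weight and BMI were tested as covariates (forward P < .01, backward P < .001). The final model had 2 compartments with linear elimination.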

healthy elderly subjects [2] = assay: Visual-verbal learning test; type: in vivo, human; conditions: 4 mg oral, vs placebo
Outline: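 A 30-word list was presented. Immediate recall rounds assessed acquisition at 1.5 h postdose, followed by delayed recall and recognition. Subjects received oral 4 mg, 2 mg or placebo in a crossover design; single-occasion test. Analysed by mixed-model ANOVA with treatment and period as fixed factors and subject as random factor, comparing least-squares means with placebo.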

healthy elderly subjects [3] = assay: N-back task; type: in vivo, human; conditions: vs placebo
M5 mAChR = conditions: read-out: equilibrium dissociation constant [Kd] for M5; cited from earlier work
[4] = cited from earlier work
healthy elderly subjects [5] = assay: Safety and tolerability; type: in vivo, human; conditions: 2 and 4 mg oral
Outline: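 Safety was monitored through treatment-emergent adverse events, laboratory tests, vital signs and ECG during each period. Randomization gave the 4-mg dose only after the 2-mg study day had been completed. A snack was given within 30 minutes before dosing, and caffeine and nicotine were not allowed. Oral single doses with a 1-week washout.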

healthy elderly subjects [6] = assay: Pupillometry; type: in vivo, human
Outline: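 Pupil images were taken with a digital camera and single flash. Pupil and iris diameters were measured horizontally in pixels, and the pupil/[…] diameter ratio was calculated for each eye. Oral 2 mg, 4 mg or placebo in a crossover design in healthy elderly subjects. Measured twice predose and at 1, 2.5, 4, 7 and 22 h. Mixed-model ANCOVA with baseline covariate against placebo.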

healthy elderly subjects [7] = assay: Population PK-PD model; type: in vivo, human
healthy elderly subjects [8] = assay: Visual analog scales; type: in vivo, human; conditions: both doses (2 and 4 mg)
Outline: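 Bond and Lader visual analog scales rated alertness, mood and calmness, and nausea was rated on a 100-mm line. Oral 2 mg, 4 mg or placebo in a crossover design in healthy elderly subjects. Ratings were made repeatedly predose and up to 22 h postdose. Analysed by mixed-model ANCOVA with baseline covariate against placebo.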

M1 mAChR = conditions: read-out: equilibrium dissociation constant [Kd] for M1; cited from earlier work
[9] = Plasma pharmacokinetics, noncompartmental analysis; type: in vivo; conditions: human, po
Outline: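 K2-EDTA plasma underwent liquid-liquid extraction and LC-MS/MS: phenyl column, isocratic 0.025% NH4OH in 67% acetonitrile, positive MRM at m/z 312→143, deuterated internal standard. QC levels were 0.300, 1.50 and 8.00 ng/mL. Parameters were obtained by noncompartmental analysis.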

healthy elderly subjects [10] = assay: Finger tapping test; type: in vivo, human; conditions: both doses (2 and 4 mg)
Outline: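 Finger tapping with the index finger of the dominant hand on a computer space bar, as fast as possible. Each session had 5 trials of 10 s, and mean tapping rate and SD were analysed. Oral 2 mg, 4 mg or placebo in a crossover design; tests predose and at 1, 2.5, 4, 7 and 22 h. Mixed-model ANCOVA with baseline covariate.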

healthy elderly subjects [11] = assay: Body sway; type: in vivo, human; conditions: 22 hours postdose
Outline: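 Crossover in healthy elderly subjects given oral 2 mg, 4 mg or placebo. Postural stability was measured with a body sway meter recording movement in a single plane over 2 minutes, with movements integrated. Measured twice predose and at 1, 2.5, 4, 7 and 22 h postdose. Analysis used mixed-model ANCOVA with time and treatment factors and the average baseline as covariate.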

M3 mAChR = conditions: read-out: equilibrium dissociation constant [Kd] for M3; cited from earlier work
M2 mAChR = conditions: read-out: equilibrium dissociation constant [Kd] for M2; cited from earlier work
healthy elderly subjects [12] = assay: Saccadic and smooth pursuit eye movements; type: in vivo, human
Outline: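 Subjects followed a horizontally moving target on a screen 58 cm away. The target moved continuously for smooth pursuit and jumped side to side for saccades, and movements were recorded by computer. Oral 2 mg, 4 mg or placebo in a crossover design in healthy elderly subjects; tests predose and at 1, 2.5, 4, 7 and 22 h. Mixed-model ANCOVA with baseline covariate.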

healthy elderly subjects [13] = assay: Adaptive tracking test; type: in vivo, human; conditions: for decrease in mean adaptive tracking test performance: vs placebo
Outline: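 Randomized, double-blind, placebo-controlled 3-way crossover in 12 subjects aged 65–80 years (MMSE ≥28). Single oral doses of 2 or 4 mg test compound or placebo, 1-week washout. Joystick pursuit task: the subject keeps a dot inside a randomly moving circle, whose speed rises with success and falls with failure. Tested twice predose and at 1, 2.5, 4, 7 and 22 h. Mixed-model ANCOVA with baseline covariate; least-squares means versus placebo.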

M4 mAChR = conditions: read-out: equilibrium dissociation constant [Kd] for M4; cited from earlier work
healthy subjects [14] = conditions: cited from earlier work
healthy subjects [15] = conditions: cited from earlier work; remark: listed apart in the source

half-life (Population PK model; human, plasma): 29.5 h
Absorption rate constant (Population PK model; population PK estimate): 2.73 (BOV = 97.7%) /hour
Clearance (Population PK model; population PK estimate): 78.06 (IIV = 172%, BOV = 12%) L/h/F
Lag time (Population PK model; population PK estimate): 0.54 (BOV = 75%) hours
Volume of distribution—central (Population PK model; population PK estimate): 491.40 (IIV = 79.5%) L/F
VAS nausea scores, change (healthy elderly subjects [8]): No significant changes
AUC(0-t) ([9]; 2 mg): 18.4 ng·h/mL
Cmax ([9]; 2 mg): 3.51 ng/mL
AUC(0-t) ([9]; 4 mg): 39.5 ng·h/mL
Cmax ([9]; 4 mg): 7.45 ng/mL
Tmax ([9]; 4 mg): 2 h
Structure (SMILES): OC(CCN1CCCCC1)(c1ccccc1)C1CC2C=CC1C2 (centres unmarked) [biperiden]
MMN latency at Fz, increase (healthy elderly subjects [1]; 2 mg oral): 12.1 milliseconds
MMN latency at Fz, increase (healthy elderly subjects [1]; 4 mg oral): 13.9 milliseconds
VVLT second immediate recall round, fewer words recalled (healthy elderly subjects [2]): 2.5 words
VVLT third immediate recall round, fewer words recalled (healthy elderly subjects [2]): 2.9 words
n-back reaction time and accuracy, change (healthy elderly subjects [3]; 2 mg oral): No significant change
n-back 0-back condition reaction time, mean difference (healthy elderly subjects [3]; 4 mg oral): 37.2 milliseconds
n-back 1-back condition reaction time, mean difference (healthy elderly subjects [3]; 4 mg oral): 49.9 milliseconds
n-back 2-back condition accuracy, decrease (healthy elderly subjects [3]; 4 mg oral): 0.06
n-back task reaction time increase (healthy elderly subjects [3]; 4 mg oral): ≤ 50 millisecond
Kd (M5 mAChR): 6.3 ± 0.1 nM
bioavailability ([4]; assumed, oral ref 18): approximately 33%
Tmax ([4]; postdose, as stated for previous studies): approximately 1 hour
tolerability (healthy elderly subjects [5]): well tolerated
tolerability (healthy elderly subjects [5]; listed as Biperiden): very well tolerated
pupil/iris ratio left eye, mean difference (healthy elderly subjects [6]; 4 mg oral, vs placebo): 0.065
pupil/iris ratio right eye, mean difference (healthy elderly subjects [6]; 4 mg oral, vs placebo): 0.07341
pupil/iris ratio in both eyes, recovery (healthy elderly subjects [6]; 22 hours postdose): not normalized 22 hours postdose
adaptive tracking, linear concentration-effect slope (healthy elderly subjects [7]): −0.98 percentage point/ng/mL
n-back 0-back accuracy measure, drug effect (healthy elderly subjects [7]): No significant effect
n-back 0-back reaction time, Emax (healthy elderly subjects [7]): 288.5 milliseconds
n-back 0-back reaction time, Hill coefficient (healthy elderly subjects [7]): 2.25
n-back 1-back accuracy measure, linear drug effect slope (healthy elderly subjects [7]): -0.011 ng⁻¹ mL⁻¹
n-back 1-back reaction time, linear drug effect slope (healthy elderly subjects [7]): 16.18 ms/ng/mL
n-back 2-back reaction time, linear drug effect slope (healthy elderly subjects [7]): 11.08 ms/ng/mL
VAS Bond and Lader subscales of mood, alertness, and calmness, change (healthy elderly subjects [8]): No significant changes
Kd (M1 mAChR): 0.48 ± 0.02 nM
tapping-test performance, change (healthy elderly subjects [10]): No significant changes
body sway, recovery (healthy elderly subjects [11]): not normalized 22 hours postdose
Kd (M3 mAChR): 3.9 ± 0.1 nM
Kd (M2 mAChR): 6.3 ± 0.5 nM
smooth pursuit, effect (healthy elderly subjects [12]; 2 mg oral, vs placebo): No significant effect
smooth pursuit decrease (healthy elderly subjects [12]; 4 mg oral, vs placebo): 3.55 percentage point
saccadic inaccuracy, peak velocity, or reaction time, effect (healthy elderly subjects [12]; both doses (2 and 4 mg) vs placebo): No significant effects
decrease in mean adaptive tracking test performance (healthy elderly subjects [13]; 2 mg oral): 1.36 percentage point
adaptive tracking, change compared with placebo (healthy elderly subjects [13]; 4 mg oral): −2.1 percentage point
decrease in mean adaptive tracking test performance (healthy elderly subjects [13]; 4 mg oral): 2.10 percentage point and 2.1 percentage point
Kd (M4 mAChR): 2.4 ± 0.03 nM

Structure (SMILES): NC(=O)C(c1ccccc1)(c1ccccc1)[C@@H]1CCN(CCc2ccc3c(c2)CCO3)C1 [darifenacin]
effect on body sway (healthy subjects [14]): increase body sway

Structure (SMILES): CN1[C@@H]2C[C@@H](OC(=O)[C@H](CO)c3ccccc3)C[C@H]1[C@@H]1O[C@@H]12 [scopolamine]
peak saccadic velocity, effect (healthy subjects [15]): concentration‐related decrease

From PMC8596596 (Journal of Clinical Pharmacology, 2021)
